High-throughput results as filed in PubChem.
APJ antagonist – antagonists of human apelin receptor APJ, primary screen, CHO-K1 cells, beta-arrestin complementation, luminescence | inhibition, % at 20 µM | 330,000 tested, 0.32% active;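 active means inhibition above about 40% at 20 µM, limit read from the data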;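 further: cells challenged with 10 nM apelin-13 agonist together with compound; plate controls were apelin-13 plus DMSO wells for no effect and DMSO wells lacking apelin-13 for full effect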
APJ agonist – agonists of human apelin receptor APJ, primary screen, CHO-K1 cells, PathHunter beta-arrestin, luminescence; P35414; 0% DMSO wells, 100% apelin; activation, % at 20 µM; 330,000 tested, 0.11% active;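 active means activation more than six SD over the plate average, tested at 20 µM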;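 further: 0% = DMSO alone and 100% = apelin-13 at 10 nM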
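Test system: CHO-K1 APJ beta-arrestin complementation cell line | Compound: Single test compound dose, 20 µM final, 1% DMSO | Incubation: Compound 90 min 25 °C, reagent 1 h | Measured by: beta-gal luminescence | Read-out basis: APJ–arrestin association signal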
CCR6 antag – CCR6 receptor antagonists, primary screen, cell-based, CHO-K1, luminescence, beta-arrestin, uHTS; inhibition, % at 20 µM; AID 493098, 2011; 340,000 tested, 0.49% active; CHO-K1 CCR6 PathHunter beta-arrestin, CCL20-stimulated;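 active means compounds whose inhibition of the agonist-driven luminescence signal at 20 µM reaches about 50%, limit read from the data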;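 further: cells stimulated with CCL20 at 14 nM final; plate controls were DMSO with CCL20 for no effect and DMSO without agonist for full effect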
CXCR6 inh – CXCR6 receptor inhibitors, primary screen, cell-based, beta-arrestin, luminescence, CHO-K1 PathHunter, 1536-well; C-X-C chemokine receptor type 6 (Homo sapiens), O00574; inhibition, % at 20 µM; 360,000 tested, 0.36% active; AID 602244, 2012; in the data active means inhibition above about 34%, passing the limit was not always enough;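 further: antagonist mode with CXCL16 agonist at 10 nM final; 0% = 10 nM CXCL16 with DMSO and 100% = unstimulated wells without agonist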
EBI2 block – EBI2 receptor antagonists, beta-arrestin recruitment, primary screen, cell-based, luminescence, 7a,25-OHC stimulation, uHTS. 7a,25-OHC stimulated. inhibition, % at 5 µM. 360,000 tested, 0.81% active. AID 651636, 2012; in the data active means inhibition above about 38%;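 further: enzyme fragment complementation signal reports receptor beta-arrestin coupling in cells; 0% = agonist plus DMSO wells and 100% = wells without agonist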
Target sequence (P32249 whole entry, looked up, the tested form may be a part): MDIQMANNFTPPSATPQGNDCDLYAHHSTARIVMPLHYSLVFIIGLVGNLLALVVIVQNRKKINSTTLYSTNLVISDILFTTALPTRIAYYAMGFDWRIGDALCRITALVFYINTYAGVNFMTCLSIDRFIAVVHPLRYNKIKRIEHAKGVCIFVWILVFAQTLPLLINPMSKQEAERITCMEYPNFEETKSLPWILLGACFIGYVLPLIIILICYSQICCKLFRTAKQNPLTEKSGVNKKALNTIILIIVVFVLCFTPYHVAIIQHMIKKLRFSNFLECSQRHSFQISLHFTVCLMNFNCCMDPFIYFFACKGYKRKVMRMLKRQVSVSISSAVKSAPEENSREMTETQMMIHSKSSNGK
APJ antag confirm – APJ antagonists blocking beta-arrestin recruitment, confirmation, cell-based, luminescence, single concentration, uHTS hits. shares compounds with APJ antagonist. antagonist mode. inhibition, % at 20 µM. 950 tested, 66% active; in the data active means inhibition above about 50%
Starred values were filed as active, the others as inactive. Compounds with a hit are over-represented: about 1.5% of the library has one in this group of screens.

`Cc1ccc(S(=O)(=O)Nc2nc3ccccc3nc2Nc2cccc(S(=O)(=O)N3CCCC3)c2)cc1` gave APJ antagonist 74*, APJ agonist -1, CCR6 antag 2, CXCR6 inh 7, EBI2 block -18 and APJ antag confirm 1.
For COc1cc(/C=C2\SC(=S)N(NC(=O)c3ccc(O)c(OC)c3)C2=O)ccc1O the results were APJ antagonist 61*, APJ agonist -10, CCR6 antag 57*, CXCR6 inh 43*, EBI2 block 21 and APJ antag confirm 99*.
COc1ccc2c(c1)C(=O)[C@@H](O)[C@H](c1ccc(OC)c(Br)c1)O2 was read as APJ antagonist 40*, APJ agonist -20, CCR6 antag 59*, CXCR6 inh 26, EBI2 block 9 and APJ antag confirm 80*.
For O=C(Nc1ccc2ccccc2n1)c1ccccc1Cl the results were APJ antagonist -1, APJ agonist -2, CCR6 antag 2, CXCR6 inh -11 and EBI2 block 2.
Screening COc1cccc(N2CC(C)Cn3c2nc2c3c(=O)n(CCN3CCOCC3)c(=O)n2C)c1 (configuration not stated) returned APJ antagonist 42*, APJ agonist -6, CCR6 antag -11, CXCR6 inh 18, EBI2 block 4 and APJ antag confirm 62*.
`O=C(Cc1ccccc1)NCC(=O)OCC(=O)c1ccc(Cl)c([N+](=O)[O-])c1` gave APJ antagonist 89*, APJ agonist -11, CCR6 antag 91*, CXCR6 inh 48*, EBI2 block 17 and APJ antag confirm 144*.
CCC(C)(C)NC(=O)C(c1cccc(OC)c1OC)N(C(=O)CCC(=O)Nc1cc(C)on1)c1ccc2c(c1)OCCO2 (configuration not stated) was read as APJ antagonist 5, APJ agonist 0, CCR6 antag 20, CXCR6 inh -8 and EBI2 block -4.
Screening CC1CCCC(C)N1CC(O)Cn1c2ccccc2c2ccccc21 (configuration not stated) returned APJ antagonist 10, APJ agonist 0, CCR6 antag -10, CXCR6 inh -1 and EBI2 block 6.
Screening CCCCOc1ccc(C(=O)N/C(=C/C=C/c2ccccc2)C(=O)NCCO)cc1 returned APJ antagonist 43*, APJ agonist -2, CCR6 antag 9, CXCR6 inh -4, EBI2 block 1 and APJ antag confirm -14.
`CC(=O)Nc1ccc(Cc2ccc3[nH]c(=O)cc(C)c3c2)cc1` gave APJ antagonist 44*, APJ agonist -3 and APJ antag confirm 9.
Screening COc1ccc(OCC(O)Cn2c(=N)n(Cc3ccccc3)c3ccccc32)cc1 (configuration not stated) returned APJ antagonist 4, APJ agonist 1, CCR6 antag 12, CXCR6 inh -6 and EBI2 block -3.
Screening O=C(O)c1ccc(N=N/C(=N\Nc2ccc(C(=O)O)cc2)c2ccccc2)cc1 returned APJ antagonist 55*, APJ agonist -7, CCR6 antag 49, CXCR6 inh 25, EBI2 block 17 and APJ antag confirm 84*.
Screening Cc1cc(NS(=O)(=O)c2ccc(NC(=O)c3ccc(Cl)cc3Cl)cc2)no1 returned APJ antagonist 0, APJ agonist 4, CCR6 antag 2, CXCR6 inh -4 and EBI2 block 2.
`Cc1cccc(-c2ncc(S(=O)(=O)C(C)(C)C)c(N)n2)c1` gave APJ antagonist 19, APJ agonist 1, CCR6 antag 12, CXCR6 inh -7 and EBI2 block -1.
COc1ccccc1NC(=O)CN(Cc1ccco1)C(=O)c1cc2ccccc2o1 was read as APJ antagonist 14, APJ agonist -4, CXCR6 inh -7 and EBI2 block 5.
CCN(CC)C(=S)Nc1ccc(OC(F)F)cc1 was read as APJ antagonist -15, APJ agonist 0, CCR6 antag 9, CXCR6 inh 2 and EBI2 block 22.
CC(C)(C)c1ccc(C(=O)Nc2ccc(O)c3c(=O)cc(-c4cccc(Cl)c4)oc23)cc1 was read as APJ antagonist 6, APJ agonist -1, CCR6 antag 12, CXCR6 inh 11 and EBI2 block -3.
O=C(NCCCCCCNC(=O)c1ccc(Br)s1)c1ccc(Br)s1 was read as APJ antagonist -1, APJ agonist -4, CCR6 antag 1, CXCR6 inh 7 and EBI2 block 23.
`CCCn1nnc(NC(=S)NC(=O)Cc2ccccc2)n1` gave APJ antagonist 25, APJ agonist -5, CCR6 antag 43, CXCR6 inh 26 and EBI2 block -2.
For CCOc1cc(/C=C2\NC(=O)NC2=O)cc([N+](=O)[O-])c1O the results were APJ antagonist 43*, APJ agonist -4, CCR6 antag 36, CXCR6 inh 22, EBI2 block 8 and APJ antag confirm 35.
For CCOC(=O)c1cc(=O)n2c(nc3ccccc32)[nH]1 the results were APJ antagonist 14, APJ agonist -2, CCR6 antag 5, CXCR6 inh 0 and EBI2 block -8.
Screening COc1ccc(C2SCC(=O)N2c2nc3ccccc3s2)cc1 (configuration not stated) returned APJ antagonist 44*, APJ agonist -5, CCR6 antag 6, CXCR6 inh -2, EBI2 block 13 and APJ antag confirm 38.
For COc1cc(/C=C/C(=O)c2ccc(NS(=O)(=O)c3ccc(C)cc3)cc2)cc(OC)c1O the results were CCR6 antag 27, CXCR6 inh 4 and EBI2 block 27.
